19 molecules from paper PMC9301648 (ACS Omega, 2022) can be followed below.

Series [1] relates to human coronavirus (HCoV) 229E. The series is described as follows: cytopathic effect. In kind it is cell-based. The note with it: for inhibition at 25 µM: unidentified human coronavirus, MRC5, read-out: normalized inhibition % (25 μM); for inhibition of HCoV 229E in words: 25 μM, MRC5 cells. The method, boiled down: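 MRC5 cells were seeded at 20,000 cells/well and grown overnight at 37 °C, 5% CO₂. Test compound diluted in assay medium was added, then HCoV 229E diluted in assay medium; final DMSO 0.5%. CPE was read by CellTiter Glo. Protection at each concentration was normalized to virus-only control. Screen at 25 μM; EC50 from full dose–response by four-parameter variable-slope nonlinear regression.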

The nature of series [2]: cytotoxicity toward MRC5 cells, same conditions without virus infection. The note with it: human. In kind it is cell-based. Put shortly: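 Run in parallel with the antiviral CPE assay under identical conditions without virus infection. MRC5 cells were seeded at 20,000 cells/well and cultured overnight at 37 °C, 5% CO₂. Test compound diluted in assay medium was added; final DMSO 0.5%. Viability was read by CellTiter Glo. Single-point at 25 μM; CC50 by four-parameter log(inhibitor) vs response variable-slope regression.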

A value given as a limit tells only on which side of the number the result lay.

`CC(=O)OC[C@@]1(C)[C@H]2CC[C@@H]3CN(Cc4ccc(C(F)(F)F)cc4)[C@@H](C4=CCOC4=O)C[C@H]3[C@]2(C)CC[C@H]1OC(C)=O` [4h, ((2R,4aS,6aS,7R,8R,10aS,10bR)-8-Acetoxy-7,10a-dimethyl-2-(2-oxo-2,5-dihydrofuran-3-yl)-3-(4-(trifluoromethyl)benzyl)tetradecahydrobenzo[f]isoquinolin-7-yl)methyl Acetate]: in series [1], the inhibition at 25 µM amounted to 119%. Further, the cytotoxicity at 3 days, 25 µM in series [2] is -5.4%.
The corresponding values for `C[C@]1(CO)[C@H]2CC[C@@H]3CN(Cc4ccccc4)[C@@H](C4=CCOC4=O)C[C@H]3[C@]2(C)CC[C@H]1O` [11a, 3-((2R,4aS,6aS,7R,8R,10aS,10bR)-3-Benzyl-8-hydroxy-7-(hydroxymethyl)-7,10a-dimethyltetradecahydrobenzo[f]isoquinolin-2-yl)furan-2(5H)-one] are 39.7% and -4.8%.
Consider `Cc1ccc(CN2C[C@H]3CC[C@@H]4[C@]5(C)COC(C)(C)O[C@@H]5CC[C@@]4(C)[C@@H]3C[C@@H]2C2=CCOC2=O)cc1` [9f, 3-((4aR,4bS,6aS,9R,10aR,10bS,12aR)-2,2,4a,10b-Tetramethyl-8-(4-methylbenzyl)tetradecahydro-4H-[1,3]dioxino[5′,4′:3,4]benzo[1,2-f]isoquinolin-9-yl)furan-2(5H)-one], for which, in series [1], the “inhibition of HCoV 229E in words” value is “good inhibition” and the inhibition at 25 µM stood at 100%. Further, in series [2], the CC50 at 3 days was greater than 100 µM and the cytotoxicity at 3 days, 25 µM is -1.6%.
With `CC(=O)OC[C@@]1(C)[C@H]2CC[C@@H]3CN(Cc4ccccc4)[C@@H](C4=CCOC4=O)C[C@H]3[C@]2(C)CC[C@H]1OC(C)=O` [4a, ((2R,4aS,6aS,7R,8R,10aS,10bR)-8-Acetoxy-3-benzyl-7,10a-dimethyl-2-(2-oxo-2,5-dihydrofuran-3-yl)tetradecahydrobenzo[f]isoquinolin-7-yl)methyl Acetate], in series [1], the inhibition at 25 µM was 66.8%. Moreover, the cytotoxicity at 3 days, 25 µM in series [2] is 15.5%.
The matching figures for `CC1(C)OC[C@@]2(C)[C@H]3CC[C@@H]4CN(Cc5ccc([N+](=O)[O-])cc5)[C@@H](C5=CCOC5=O)C[C@H]4[C@]3(C)CC[C@H]2O1` [9h, 3-((4aR,4bS,6aS,9R,10aR,10bS,12aR)-2,2,4a,10b-Tetramethyl-8-(4-nitrobenzyl)tetradecahydro-4H-[1,3]dioxino[5′,4′:3,4]benzo[1,2-f]isoquinolin-9-yl)furan-2(5H)-one]: 102% and -4.7%.
The corresponding values for `CC(=O)OC[C@@]1(C)[C@H]2CC[C@@H]3CN(Cc4ccc(F)c(Cl)c4)[C@@H](C4=CCOC4=O)C[C@H]3[C@]2(C)CC[C@H]1OC(C)=O` [4n, ((2R,4aS,6aS,7R,8R,10aS,10bR)-8-Acetoxy-3-(3-chloro-4-fluorobenzyl)-7,10a-dimethyl-2-(2-oxo-2,5-dihydrofuran-3-yl)tetradecahydrobenzo[f]isoquinolin-7-yl)methyl Acetate] are 102% and -4.9%.
Consider `CC(=O)OC[C@@]1(C)[C@H]2CC[C@@H]3CN(Cc4cccc(Cl)c4)[C@@H](C4=CCOC4=O)C[C@H]3[C@]2(C)CC[C@H]1OC(C)=O` [4m, ((2R,4aS,6aS,7R,8R,10aS,10bR)-8-Acetoxy-3-(3-chlorobenzyl)-7,10a-dimethyl-2-(2-oxo-2,5-dihydrofuran-3-yl)tetradecahydrobenzo[f]isoquinolin-7-yl)methyl Acetate], for which, in series [1], the inhibition at 25 µM amounted to 130%. For the same molecule, in series [2], the CC50 at 3 days was greater than 100 µM and the cytotoxicity at 3 days, 25 µM was -13.2%.
With `CC(=O)OC[C@@]1(C)[C@H]2CC[C@@H]3CN(C4CCCC4)[C@@H](C4=CCOC4=O)C[C@H]3[C@]2(C)CC[C@H]1OC(C)=O` [4w, ((2R,4aS,6aS,7R,8R,10aS,10bR)-8-Acetoxy-3-cyclopentyl-7,10a-dimethyl-2-(2-oxo-2,5-dihydrofuran-3-yl)tetradecahydrobenzo[f]isoquinolin-7-yl)methyl Acetate], the inhibition at 25 µM in series [1] stood at 11.3%. For the same molecule, the cytotoxicity at 3 days, 25 µM in series [2] was -4.5%.
In the case of `CC(=O)OC[C@@]1(C)[C@H]2CC[C@@H]3CN(Cc4ccco4)[C@@H](C4=CCOC4=O)C[C@H]3[C@]2(C)CC[C@H]1OC(C)=O` [4o, ((2R,4aS,6aS,7R,8R,10aS,10bR)-8-Acetoxy-3-(furan-2-ylmethyl)-7,10a-dimethyl-2-(2-oxo-2,5-dihydrofuran-3-yl)tetradecahydrobenzo[f]isoquinolin-7-yl)methyl Acetate], in series [1], the “inhibition of HCoV 229E in words” value is recorded as “weak inhibition effect” and the inhibition at 25 µM came out at 58.4%. Further, the cytotoxicity at 3 days, 25 µM in series [2] is -4.5%.
Regarding `CC(=O)OC[C@@]1(C)[C@H]2CC[C@@H]3CN(Cc4cccc5ccccc45)[C@@H](C4=CCOC4=O)C[C@H]3[C@]2(C)CC[C@H]1OC(C)=O` [4q, ((2R,4aS,6aS,7R,8R,10aS,10bR)-8-Acetoxy-7,10a-dimethyl-3-(naphthalen-1-ylmethyl)-2-(2-oxo-2,5-dihydrofuran-3-yl)tetradecahydrobenzo[f]isoquinolin-7-yl)methyl Acetate], in series [1], the inhibition at 25 µM is 121%. The cytotoxicity at 3 days, 25 µM in series [2] is -14.7%.
Regarding `C[C@@]12COCO[C@@H]1CC[C@]1(C)[C@@H]2CC[C@@H]2CN(Cc3cccs3)[C@@H](C3=CCOC3=O)C[C@H]21` [10d, 3-((4aR,4bS,6aS,9R,10aR,10bS,12aR)-4a,10b-Dimethyl-8-(thiophen-2-ylmethyl)tetradecahydro-4H-[1,3]dioxino[5′,4′:3,4]benzo[1,2-f]isoquinolin-9-yl)furan-2(5H)-one], the inhibition at 25 µM in series [1] amounted to 58.6%. For the same molecule, in series [2], the cytotoxicity at 3 days, 25 µM is -13.4%.
The corresponding values for `CCCN1C[C@H]2CC[C@@H]3[C@](C)(COC(C)=O)[C@H](OC(C)=O)CC[C@@]3(C)[C@@H]2C[C@@H]1C1=CCOC1=O` [4r, ((2R,4aS,6aS,7R,8R,10aS,10bR)-8-Acetoxy-7,10a-dimethyl-2-(2-oxo-2,5-dihydrofuran-3-yl)-3-propyltetradecahydrobenzo[f]isoquinolin-7-yl)methyl Acetate] are 51.4% and -5.6%.
Turning to `CC1(C)OC[C@@]2(C)[C@H]3CC[C@@H]4CN(Cc5ccc(C(C)(C)C)cc5)[C@@H](C5=CCOC5=O)C[C@H]4[C@]3(C)CC[C@H]2O1` [9g, 3-((4aR,4bS,6aS,9R,10aR,10bS,12aR)-8-(4-(tert-Butyl)benzyl)-2,2,4a,10b-tetramethyltetradecahydro-4H-[1,3]dioxino[5′,4′:3,4]benzo[1,2-f]isoquinolin-9-yl)furan-2(5H)-one], the inhibition at 25 µM in series [1] came to 103%. For the same molecule, the cytotoxicity at 3 days, 25 µM in series [2] is -0.2%.
As for `CC(=O)OC[C@@]1(C)[C@H]2CC[C@@H]3CN(Cc4cccs4)[C@@H](C4=CCOC4=O)C[C@H]3[C@]2(C)CC[C@H]1OC(C)=O` [4p, ((2R,4aS,6aS,7R,8R,10aS,10bR)-8-Acetoxy-7,10a-dimethyl-2-(2-oxo-2,5-dihydrofuran-3-yl)-3-(thiophen-2-ylmethyl)tetradecahydrobenzo[f]isoquinolin-7-yl)methyl Acetate], in series [1], the “inhibition of HCoV 229E in words” value is given as “weak inhibition effect” and the inhibition at 25 µM was determined as 26.9%. Moreover, the cytotoxicity at 3 days, 25 µM in series [2] was found to be 4.2%.
For `CC(=O)OC[C@@]1(C)[C@H]2CC[C@@H]3CN(Cc4ccc(O)cc4)[C@@H](C4=CCOC4=O)C[C@H]3[C@]2(C)CC[C@H]1OC(C)=O` [4j, ((2R,4aS,6aS,7R,8R,10aS,10bR)-8-Acetoxy-3-(4-hydroxybenzyl)-7,10a-dimethyl-2-(2-oxo-2,5-dihydrofuran-3-yl)tetradecahydrobenzo[f]isoquinolin-7-yl)methyl Acetate], the inhibition at 25 µM in series [1] turned out to be 55.6%. The cytotoxicity at 3 days, 25 µM in series [2] is -5.2%.
On to `CC(=O)OC[C@@]1(C)[C@H]2CC[C@@H]3CN(Cc4ccc(Br)cc4)[C@@H](C4=CCOC4=O)C[C@H]3[C@]2(C)CC[C@H]1OC(C)=O` [4d, ((2R,4aS,6aS,7R,8R,10aS,10bR)-8-Acetoxy-3-(4-bromobenzyl)-7,10a-dimethyl-2-(2-oxo-2,5-dihydrofuran-3-yl)tetradecahydrobenzo[f]isoquinolin-7-yl)methyl Acetate], for which the inhibition at 25 µM in series [1] was found to be 110%. Moreover, in series [2], the cytotoxicity at 3 days, 25 µM is -3%.
The corresponding values for `C=C1CC[C@@H]2[C@](C)(CO)[C@H](O)CC[C@@]2(C)[C@@H]1C/C=C1/C(=O)OC[C@H]1O` [andrographolide 1, andrographolide, reference compound] are 34.8% and 23.6%.
Take `CC(=O)OC[C@@]1(C)[C@H]2CC[C@@H]3CN(Cc4ccccc4F)[C@@H](C4=CCOC4=O)C[C@H]3[C@]2(C)CC[C@H]1OC(C)=O` [4l, ((2R,4aS,6aS,7R,8R,10aS,10bR)-8-Acetoxy-3-(2-fluorobenzyl)-7,10a-dimethyl-2-(2-oxo-2,5-dihydrofuran-3-yl)tetradecahydrobenzo[f]isoquinolin-7-yl)methyl Acetate]: the inhibition at 25 µM in series [1] amounted to 148%. In addition, in series [2], the CC50 at 3 days was greater than 100 µM and the cytotoxicity at 3 days, 25 µM was -19.5%.
`CC(=O)OC[C@@]1(C)[C@H]2CC[C@@H]3CN(C4CCCCCC4)[C@@H](C4=CCOC4=O)C[C@H]3[C@]2(C)CC[C@H]1OC(C)=O` [4y, ((2R,4aS,6aS,7R,8R,10aS,10bR)-8-Acetoxy-3-cycloheptyl-7,10a-dimethyl-2-(2-oxo-2,5-dihydrofuran-3-yl)tetradecahydrobenzo[f]isoquinolin-7-yl)methyl Acetate]: in series [1], the inhibition at 25 µM worked out at 135%. For the same molecule, in series [2], the CC50 at 3 days is greater than 100 µM and the cytotoxicity at 3 days, 25 µM is -18.2%.
